Screening data deposited in PubChem by several laboratories.
This is a sample that favours compounds with a hit; in the whole collection about 2.5% have one here.
Vif imaging: inhibitors of HIV Vif | HEK293T cells, Vif self-association by quenched fluorescence, imaging, 24 h | inhibition, % at 7.49 µM | 0.35% of 340,000 active | AID 602346; in the data active = inhibition above about 50%, passing the limit was not always enough; inconclusive = no clear call, values can overlap the other calls; inactive = below about 31%
H9c2 TAG inh: triacylglycerol accumulation inhibition. inhibition, % at 12.5 µM. H9c2 cells, Nile Red lipid (TAG) fluorescence; cells loaded with 200 µM oleic acid. 0.66% of 230,000 active;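 active = pattern-corrected inhibition of lipid staining of at least 50% with the nuclear-stain viability signal not falling by more than 50%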;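 also: 0% = DMSO wells and 100% = triacsin C control wells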
SMARCA2 act: increases SMARCA2 function in MMTV reporter cells; MG213 cells, MMTV-luciferase reporter, dexamethasone, overnight; activation, % at 9.1 µM; 1% of 370,000 active; AID 652017; in the data active = activation above about 7.8%;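 also: 0% = vehicle wells and 100% = reference activator wells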
SR-BI HDL uptake: inhibitors of mouse SR-BI mediated HDL lipid uptake | Q61009 | ldlA[mSR-BI] CHO cells, DiI-HDL uptake fluorescence, 3 h | inhibition, % at 12.5 µM | 0.96% of 320,000 active | AID 488896;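 active = mean replicate inhibition of at least 70% and a set share of replicates each scoring 70 or more; inconclusive = meets just one of the two criteria; inactive = fails both criteria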;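 also: 0% = median of neutral control wells and 100% = median of positive control wells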
Target sequence (Q61009 whole entry, looked up): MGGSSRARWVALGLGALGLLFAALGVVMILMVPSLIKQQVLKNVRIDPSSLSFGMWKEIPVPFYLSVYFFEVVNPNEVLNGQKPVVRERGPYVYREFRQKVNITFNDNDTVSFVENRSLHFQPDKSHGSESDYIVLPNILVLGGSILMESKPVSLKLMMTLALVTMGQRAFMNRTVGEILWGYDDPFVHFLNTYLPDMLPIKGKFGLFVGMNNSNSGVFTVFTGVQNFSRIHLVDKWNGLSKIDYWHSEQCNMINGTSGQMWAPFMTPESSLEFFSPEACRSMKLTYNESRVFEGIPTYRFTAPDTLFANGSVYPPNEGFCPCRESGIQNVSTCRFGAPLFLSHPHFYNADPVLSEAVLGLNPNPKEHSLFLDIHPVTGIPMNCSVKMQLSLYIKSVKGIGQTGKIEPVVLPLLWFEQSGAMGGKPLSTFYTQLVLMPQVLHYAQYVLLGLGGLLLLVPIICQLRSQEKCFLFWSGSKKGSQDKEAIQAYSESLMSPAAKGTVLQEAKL
SR-BI DiI-HDL act: activators of SR-BI mediated HDL lipid uptake; CHO ldlA[mSR-BI] cells, DiI-HDL uptake fluorescence, 3 h; 100 = double the neutral-control signal; activation, % at 12.5 µM; 0.096% of 320,000 active; AID 504775;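 active = mean replicate activation of at least 60% and every replicate at or above 60%; inconclusive = mean or all-replicate condition met, but not both; inactive = mean below 60% and not all replicates reaching 60%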;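 also: 0% = median plate neutral-control signal and 100% = twice that signal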
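System: LDL receptor-deficient CHO ldlA cells overexpressing murine SR-BI | Timing: 3 h uptake period with compound, 37 °C | Medium: HEPES-buffered (25 mM, pH 7.4) F12 plus 0.5% BSA | Dosing: Single-point compound dose | Signal: Bottom-read fluorescence, 550/595 nm | Read-out: Retained DiI signal reflecting DiI-HDL uptake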
Active calls of the source: *; ? = inconclusive; . = not tested or not shown.

SMILES | Vif imaging | H9c2 TAG inh | SMARCA2 act | SR-BI HDL uptake | SR-BI DiI-HDL act
O=C(OCc1ccccc1)c1ccccc1 | 11.1 | . | -0.2 | -15.8 | 15.8
Cc1cc(N)ccc1-c1cc2ccccc2oc1=O | 51.7* | 9.6 | -0.7 | -1.5 | 1.5
OC(c1ccccc1)(c1ccccc1)C1CCN(CCCOc2ccccn2)CC1 | . | . | -4.0 | . | .
CC(=O)Nc1ccc(CNc2ncnc3ccc(-c4c(C)noc4C)cc23)cc1 | -2.1 | 61.8* | -0.8 | 14.3 | -14.3
CC(Nc1nc(-c2cccc(Br)c2)cs1)c1nc2cc(Cl)c(N3CCCCC3)cc2n1CCOCCO (stereo unspecified) | . | . | -1.0 | 75.4* | -75.4
Cc1cc(N2CCC(C)CC2)n2nc(C)c(-c3ccccc3)c2n1 | . | -10.1 | 3.3 | 74.8* | -74.8
CCOC(=O)c1sc2nc(-c3ccco3)c3c(c2c1N)CC(C)(C)OC3 | 2.4 | . | -1.7 | 75.4* | -75.4
COC(=O)C1=C(C)N(Cc2cccc(C(F)(F)F)c2)C(=NCc2ccc3c(c2)OCO3)NC1CCc1ccccc1 (stereo unspecified) | . | . | -2.1 | . | .
COc1ccccc1C(=O)N1CCN(C(=O)[C@H](CCc2ccccc2)NC(=O)[C@H]2O[C@@H](n3cnc4c(N)ncnc43)[C@H](O)[C@@H]2O)CC1 | . | . | 0.0 | . | .
O=[N+]([O-])c1ccc(/C=C/c2ccncc2)cc1 | 0.2 | . | 7.9* | 3.8 | -3.8
O=C(C(=O)N1CCC(c2ccccc2)CC1)c1ccc(F)c(F)c1 | . | . | -6.5 | . | .
Cc1cc(C)n(-c2ccc(NC(=O)C3CCCCN3Cc3cccc4c3OCO4)cc2)n1 (stereo unspecified) | 3.4 | 6.6 | -2.2 | 89.3* | -89.4
C=CCOn1c(=O)c(-c2cc3ccccc3o2)[n+]([O-])c2ccccc21 | 8.1 | -1.4 | 7.9* | 28.6 | -28.7
CCCCNC(=O)C[C@H]1C[C@@]2(C(=O)OC)C(=C[C@H](C(C)(C)C)O[C@@H]2C)N(CCC2=CCCCC2)C1=O | . | . | 0.2 | . | .
COc1ccc(OC)c(NC(=O)c2sc3nc(Cc4ccccc4)cc(C(F)(F)F)c3c2N)c1 | 9.1 | . | -1.9 | 71.2* | -71.2
CCn1ncc2c(=O)c(C(=O)c3ccccc3)c[nH]c21 | . | . | -3.1 | . | .
Cc1ccc(Cn2cc(CN(C)S(=O)(=O)c3ccccc3Br)nn2)cc1 | . | . | -0.3 | . | .
CCSc1nnc(NC(=O)c2cccc(OCc3c(C)noc3C)c2)s1 | -37.6 | 12.5 | -2.9 | 33.7 | -33.7
CC(C)C(c1nnnn1Cc1ccc2c(c1)OCO2)N1CCN(C)CC1 (stereo unspecified) | 65.9* | 3.3 | -0.8 | -17.6 | 17.6
O=C(N[C@H](C(=O)N1CCC[C@H]1C(=O)NC1CCCC1)C1CCCCC1)c1ccc(Cl)cc1Cl | . | . | 2.1 | . | .
O=C(CSc1nnc(-c2ccco2)n1-c1ccc(Cl)cc1)Nc1cccc2ccccc12 | . | . | -7.0 | . | .
CC(C)Oc1cccc(-c2n[nH]c(=S)n2N=Cc2ccc(O)cc2O)c1 | . | . | 0.3 | . | .
C=CCn1c(SCC(=O)N(CC)C2CCS(=O)(=O)C2)nnc1-c1ccccc1 (stereo unspecified) | . | -2.9 | -0.2 | -73.4 | 73.4*
COc1ccc(/C=C/C(=O)Nc2cccc(S(=O)(=O)N3CCCC3)c2)cc1OC | -9.3 | -4.3 | -0.8 | 79.7* | -79.7
O=C(N/N=C/c1ccccc1Br)c1cccc(S(=O)(=O)N2CCOCC2)c1 | 14.6 | 13.0 | 2.0 | 79.5* | -79.5
SMILES | Vif imaging | H9c2 TAG inh | SMARCA2 act | SR-BI HDL uptake | SR-BI DiI-HDL act
O=C(N/N=C/c1ccccc1OC(F)F)c1cc(-c2ccncc2)nc2ccccc12 | 24.3 | 37.7 | -2.9 | 89.8* | -89.8
COc1ccc(CC(=O)Nc2ccc(N3CCN(c4ccc(OC)cc4)CC3)c(C#N)c2)cc1 | 5.2 | 35.5 | -1.6 | 77.9* | -77.9
C=CCN1C(=O)/C(=C2/Sc3ccc(OC)cc3N2C)SC1=NCc1ccccc1 | 39.0 | -5.3 | -2.8 | 13.5 | -13.5
COc1ccccc1NS(=O)(=O)c1ccc2oc(SC)nc2c1 | -7.9 | . | -2.7 | . | .
NC(=O)c1ccc(NC(=O)CSc2nnc(-c3ccccc3)n2-c2ccccc2)cc1 | . | . | -1.7 | . | .
COc1cc(NC(=O)c2cc3ccccc3cc2OC)ccc1NC(=O)c1cccs1 | -4.8 | . | -0.4 | 70.8* | .
O=[N+]([O-])c1cccc(-c2ccc(/C=N/NC(=S)Nc3cccc(F)c3)o2)c1 | -3.0 | 22.9 | -3.7 | ? | -72.1
COc1ccc(N2C(=O)c3[nH]nc(-c4ccccc4)c3C2c2cccc(C(F)(F)F)c2)cc1 (stereo unspecified) | . | . | -4.3 | . | .
COC(=O)c1cccc(Cn2ccc3ccc(-c4ccc5ccn(C(=O)C6CC6)c5c4)cc32)c1 | . | . | -1.4 | . | .
CN(c1cccnc1)c1ccc(NC(=O)Cc2c[nH]c3ccccc23)cc1-c1ccc(C(C)(C)C)cc1 | . | . | -1.8 | . | .
Oc1c(Cl)cc(Cl)cc1/C=N/Nc1ncc(Br)cn1 | -3.2 | 8.4 | -1.4 | 129.6* | -129.6
CCCCCCCCN1C(=O)[C@@H](CC(=O)NCCc2ccccc2OC)C[C@@]2(C(=O)OC)C1=C[C@H](C(C)(C)C)O[C@@H]2C | . | . | 2.6 | . | .
O=C(COC(=O)/C=C/c1ccc(F)cc1)Nc1cc(C(F)(F)F)ccc1N1CCOCC1 | -1.4 | -2.9 | -2.8 | -23.4 | 23.4
COC(=O)C1CCCN(C(=O)C2CCN(S(=O)(=O)c3cccc4cccnc34)CC2)C1 (stereo unspecified) | . | . | -5.2 | . | .
O=C(CCNC(=O)C1CCN(S(=O)(=O)c2ccc(F)cc2)CC1)NCc1ccccc1 | -5.6 | . | 1.2 | -22.6 | 22.6
CCNc1nc(NCC)nc(OCCOC(C)=O)n1 | 27.4 | . | 1.4 | -17.3 | 17.3
Cc1cc(CNC(=O)c2cccc3c2C(=O)c2ccc(-c4ccc(F)cc4OCc4ccccc4)cc2S3(=O)=O)c(C(F)(F)F)o1 | 1.0 | 40.7 | 1.1 | 90.1* | -90.1
CC1CCc2c(sc3nc(C(C)(C)C)nc(N4CCN(C(=O)CCl)CC4)c23)C1 (stereo unspecified) | -2.6 | 91.4* | -4.2 | 49.5 | -49.5
C[C@]12CCC(O)CC1=CCC1C2CC[C@]2(C)/C(=N\NC(N)=S)CCC12 (stereo partly specified) | 14.3 | . | -4.4 | 90.4* | -90.4
NC(=O)c1c(NC(=O)c2ccc(N3C(=O)CCC3=O)cc2)sc2c1CCCC2 | -2.9 | -7.0 | -0.7 | 75.4* | -75.4
Cc1ccc(C(=O)/C=C/Nc2cccc(O)c2)cc1 | -3.3 | . | 2.0 | -17.7 | 17.7
CCOC(=O)[C@]12CCCC=C1N(CCCOC)C(=O)[C@@H]2CC(=O)NCC12CC3CC(CC(C3)C1)C2 | . | . | -0.7 | . | .
COc1ccc(Cl)cc1NC(=O)c1cc(-c2ccccc2O)n[nH]1 | -12.0 | . | -4.1 | 90.4* | -90.4
Cc1ccc(-c2[nH]nc(N)c2N=Nc2cccc(Cl)c2C)cc1 | 7.0 | 20.9 | -2.3 | 83.6* | -83.6
COc1ccc(NS(=O)(=O)c2cccc(C(=O)NNC(=O)c3ccccc3O)c2)cc1 | -17.0 | -2.3 | -1.0 | 72.3* | -72.3
CC(=O)CC[C@@H]1CC[C@]2(CCCN(C(=O)C(C)(C)C)C2)O1 | . | . | -2.0 | . | .
COc1cccc(NC(=O)c2ccnc(N3CCC(C(=O)NCc4ccccc4OC)CC3)c2)c1 | -2.2 | . | -0.9 | 87.5* | -87.5
CCc1noc(C)c1C(=O)Nc1cc(S(=O)(=O)N2CCOCC2)ccc1N1CCN(CC)CC1 | -10.2 | 6.1 | -3.0 | 3.8 | -3.8
CCC(=NNc1ccc([N+](=O)[O-])cc1[N+](=O)[O-])c1ccccc1 | 0.6 | . | -3.7 | . | .
